In ChEMBL document CHEMBL1154183, “Structure-based optimization of potent and selective inhibitors of the tyrosine kinase erythropoietin producing human hepatocellular carcinoma receptor B4 (EphB4)” (J Med Chem, 2009) one finds Activity and IC50 data, which are given here for two compounds.

For assay [1], the target named is Mitogen-activated protein kinase 1 (Homo sapiens) (UniProt P28482). The assay can be described thus: Inhibition of ERK2 assessed as remaining enzyme activity at 3 uM relative to DMSO. In outline:
(§1)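 Dundee kinase panel, radiometric: [γ-33P]ATP (800 cpm/pmol) at 5, 20 or 50 μM, at or below each kinase's ATP Km; 10 mM magnesium acetate; robotic, room temperature, 30 min. Reactions started with MgATP, stopped with orthophosphoric acid, spotted onto P81 filters. Inhibitor tested at a single concentration; mean % activity of duplicates relative to DMSO control.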

Assay [2] concerns the target Rho-associated protein kinase 2 (Homo sapiens) (UniProt O75116). Put plainly: Inhibition of ROCK2 assessed as remaining enzyme activity at 3 uM relative to DMSO.
The target of assay [3] is MAP kinase-interacting serine/threonine-protein kinase 1 (Homo sapiens) (UniProt Q9BUB5). The assay can be described thus: Inhibition of MNK1 assessed as remaining enzyme activity at 3 uM relative to DMSO. The method in brief:
(§2)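 Radiometric kinase assay run robotically at room temperature for 30 min. Contained 10 mM magnesium acetate and [γ-33P]ATP (800 cpm/pmol) at 5, 20 or 50 μM, chosen per kinase to be at or below its ATP Km. Reactions were started with MgATP, stopped with orthophosphoric acid and spotted onto P81 filters. Result is mean % activity of duplicates at one inhibitor concentration versus DMSO control.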

Assay [4] concerns the target MAP kinase-activated protein kinase 5 (Homo sapiens) (UniProt Q8IW41). Put plainly: Inhibition of PRAK assessed as remaining enzyme activity at 3 uM relative to DMSO.
In assay [5] the target is Serine/threonine-protein kinase Chk2 (Homo sapiens) (UniProt O96017). The assay can be described thus: Inhibition of CHK2 assessed as remaining enzyme activity at 3 uM relative to DMSO. In outline: as §1
The target of assay [6] is Eukaryotic elongation factor 2 kinase (Homo sapiens) (UniProt O00418). Put plainly: Inhibition of EF2K assessed as remaining enzyme activity at 3 uM relative to DMSO. The method in brief: as §1
Assay [7] deals with Homeodomain-interacting protein kinase 2 (Homo sapiens) (UniProt Q9H2X6). Put plainly: Inhibition of HIPK2 assessed as remaining enzyme activity at 3 uM relative to DMSO. The method in brief: as §1
For assay [8], the target named is Serine/threonine-protein kinase PAK 4 (Homo sapiens) (UniProt O96013). The assay can be described thus: Inhibition of PAK4 assessed as remaining enzyme activity at 3 uM relative to DMSO. In outline: as §2
The nature of assay [9]: Inhibition of VEG-FR assessed as remaining enzyme activity at 3 uM relative to DMSO.
The target of assay [10] is Insulin receptor (Homo sapiens) (UniProt P06213). The assay can be described thus: Inhibition of histidine-tagged IR assessed as remaining enzyme activity at 3 uM relative to DMSO.
Assay [11] has as its target 3-phosphoinositide-dependent protein kinase 1 (Homo sapiens) (UniProt O15530). Put plainly: Inhibition of PDK1 assessed as remaining enzyme activity at 3 uM relative to DMSO.
In assay [12] the target is TGF-beta receptor type-1 (Homo sapiens) (UniProt P36897). The assay can be described thus: Binding affinity to TGFBR1 assessed as percentage of kinase remaining bound to the bead at 1 uM by T7 phage display based binding assay. The method in brief: (§3)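 Competition binding assay run by a contract lab. Each kinase was expressed as a fusion to T7 phage, full-length for small kinases and catalytic domain for large ones. Phage were mixed with an immobilized known kinase inhibitor on streptavidin magnetic beads and with test compound at a single 1 μM. Kinase/phage still bound to the beads was quantified by qPCR and expressed as % of DMSO control.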

For assay [13], the target named is TGF-beta receptor type-2 (Homo sapiens) (UniProt P37173). Put plainly: Binding affinity to TGFBR2 assessed as percentage of kinase remaining bound to the bead at 1 uM by T7 phage display based binding assay. The method in brief: as §3
For assay [14], the target named is Vascular endothelial growth factor receptor 2 (Homo sapiens) (UniProt P35968). Put plainly: Binding affinity to VEGFR2 assessed as percentage of kinase remaining bound to the bead at 1 uM by T7 phage display based binding assay. In outline: (§4)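 Kinases expressed as T7 phage fusions (full-length for small kinases, catalytic domain for large). Phage mixed with an immobilized known kinase inhibitor on streptavidin magnetic beads plus test compound at a single 1 μM concentration. Ligand displacement from the ATP site was read by quantitative PCR as % kinase/phage still bead-bound versus DMSO control. Human kinases.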

Assay [15] addresses Serine/threonine-protein kinase 32C (Homo sapiens) (UniProt Q86UX6). Put plainly: Binding affinity to YANK3 assessed as percentage of kinase remaining bound to the bead at 1 uM by T7 phage display based binding assay. In outline: as §3
Assay [16] deals with Mitogen-activated protein kinase kinase kinase 20 (Homo sapiens) (UniProt Q9NYL2). Put plainly: Binding affinity to ZAK assessed as percentage of kinase remaining bound to the bead at 1 uM by T7 phage display based binding assay. The method in brief:
as §3

A further assay has as its target Ephrin type-A receptor 4 (Homo sapiens, UniProt P54764). Put plainly: Inhibition of EphA4 by [gamma33-P]ATP based assay. The method in brief: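 Radiometric [γ-33P]ATP kinase assay against Eph kinases, following a protocol similar to the Mg-acetate/MgATP filter-binding method.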
Assay [17] concerns the target Serine/threonine-protein kinase TBK1 (Homo sapiens) (UniProt Q9UHD2). The assay can be described thus: Inhibition of TBK1 assessed as remaining enzyme activity at 1 uM relative to DMSO.
Assay [18] concerns the target Tyrosine-protein kinase ABL2 (Homo sapiens) (UniProt P42684). The assay can be described thus: Binding affinity to ABL2 assessed as percentage of kinase remaining bound to the bead at 1 uM by T7 phage display based binding assay. The method in brief: as §3
Assay [19] deals with Fibroblast growth factor receptor 4 (Homo sapiens) (UniProt P22455). Put plainly: Binding affinity to FGFR4 assessed as percentage of kinase remaining bound to the bead at 1 uM by T7 phage display based binding assay. In outline:
as §3

Assay [20] has as its target Vascular endothelial growth factor receptor 3 (Homo sapiens) (UniProt P35916). Put plainly: Binding affinity to FLT4 assessed as percentage of kinase remaining bound to the bead at 1 uM by T7 phage display based binding assay. In outline: as §4
Assay [21] concerns the target Casein kinase I isoform alpha (Homo sapiens) (UniProt P48729). The assay can be described thus: Inhibition of CK1 assessed as remaining enzyme activity at 1 uM relative to DMSO. In outline:
(§5)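 Radiometric kinase assay run robotically at room temperature for 30 min, linear in time and enzyme. Conditions: 10 mM magnesium acetate, [γ-33P]ATP (800 cpm/pmol) at 5, 20 or 50 μM per kinase, at or below its ATP Km. Started with MgATP and stopped with orthophosphoric acid, then spotted on P81 filters. Reported as mean % activity of duplicates versus DMSO controls.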

The target in assay [22] is Serine/threonine-protein kinase pim-3 (Homo sapiens) (UniProt Q86V86). Put plainly: Inhibition of PIM3 assessed as remaining enzyme activity at 1 uM relative to DMSO. In outline: as §2
For assay [23], the target named is Serine/threonine-protein kinase 3 (Homo sapiens) (UniProt Q13188). The assay can be described thus: Inhibition of MST2 assessed as remaining enzyme activity at 1 uM relative to DMSO. The method in brief: as §2
The target in assay [24] is RAC-alpha serine/threonine-protein kinase (Homo sapiens) (UniProt P31749). The assay can be described thus: Inhibition of PKBalpha assessed as remaining enzyme activity at 1 uM relative to DMSO. In outline:
as §2

Assay [25] addresses Ribosomal protein S6 kinase alpha-5 (Homo sapiens) (UniProt O75582). The assay can be described thus: Inhibition of MSK1 assessed as remaining enzyme activity at 1 uM relative to DMSO. The method in brief:
as §5

The target in assay [26] is Serine/threonine-protein kinase Chk2 (Homo sapiens) (UniProt O96017). Put plainly: Inhibition of CHK2 assessed as remaining enzyme activity at 1 uM relative to DMSO. The method in brief:
as §1

Structures are written as SMILES.

Chain of Serine/threonine-protein kinase Chk2 (Homo sapiens) (O96017 whole entry): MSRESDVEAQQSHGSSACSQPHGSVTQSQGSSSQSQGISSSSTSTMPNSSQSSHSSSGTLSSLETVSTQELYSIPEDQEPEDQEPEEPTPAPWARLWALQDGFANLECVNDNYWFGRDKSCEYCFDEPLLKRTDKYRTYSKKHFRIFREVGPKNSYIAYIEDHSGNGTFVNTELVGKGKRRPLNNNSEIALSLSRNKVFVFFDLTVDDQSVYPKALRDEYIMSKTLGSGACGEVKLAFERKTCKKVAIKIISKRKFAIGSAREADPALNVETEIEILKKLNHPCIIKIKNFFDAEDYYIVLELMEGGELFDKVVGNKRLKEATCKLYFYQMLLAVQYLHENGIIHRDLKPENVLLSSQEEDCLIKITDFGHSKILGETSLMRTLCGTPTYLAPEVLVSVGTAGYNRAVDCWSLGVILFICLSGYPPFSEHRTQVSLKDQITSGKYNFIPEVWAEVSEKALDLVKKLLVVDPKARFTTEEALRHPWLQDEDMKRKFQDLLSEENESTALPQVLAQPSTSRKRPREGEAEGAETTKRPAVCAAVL
Chain of Ephrin type-A receptor 4 (P54764 whole entry): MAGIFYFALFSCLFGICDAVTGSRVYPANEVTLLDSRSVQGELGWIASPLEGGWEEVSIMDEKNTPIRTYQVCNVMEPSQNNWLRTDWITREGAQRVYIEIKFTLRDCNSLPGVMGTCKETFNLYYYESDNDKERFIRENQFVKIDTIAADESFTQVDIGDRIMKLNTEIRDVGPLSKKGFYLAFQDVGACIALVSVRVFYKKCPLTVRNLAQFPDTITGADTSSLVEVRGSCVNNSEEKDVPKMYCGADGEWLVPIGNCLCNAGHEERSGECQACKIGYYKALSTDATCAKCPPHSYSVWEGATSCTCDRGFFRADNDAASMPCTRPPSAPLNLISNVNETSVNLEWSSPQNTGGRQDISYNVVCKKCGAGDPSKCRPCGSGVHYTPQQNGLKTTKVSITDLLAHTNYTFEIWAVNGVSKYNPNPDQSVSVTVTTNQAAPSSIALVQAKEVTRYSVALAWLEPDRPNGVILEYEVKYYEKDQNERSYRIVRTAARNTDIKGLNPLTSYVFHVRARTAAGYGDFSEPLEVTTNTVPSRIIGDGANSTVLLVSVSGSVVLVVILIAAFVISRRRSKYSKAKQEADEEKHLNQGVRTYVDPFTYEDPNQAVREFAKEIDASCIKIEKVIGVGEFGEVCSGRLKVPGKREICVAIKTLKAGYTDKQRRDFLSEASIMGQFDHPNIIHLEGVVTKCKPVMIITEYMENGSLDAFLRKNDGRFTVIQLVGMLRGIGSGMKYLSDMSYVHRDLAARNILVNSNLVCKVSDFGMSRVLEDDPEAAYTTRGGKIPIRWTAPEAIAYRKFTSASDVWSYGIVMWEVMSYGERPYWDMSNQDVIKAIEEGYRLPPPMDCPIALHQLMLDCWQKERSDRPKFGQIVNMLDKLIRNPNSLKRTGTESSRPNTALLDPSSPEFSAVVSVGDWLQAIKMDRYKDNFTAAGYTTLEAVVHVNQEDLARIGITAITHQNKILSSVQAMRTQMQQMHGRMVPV
Chain of Insulin receptor (Homo sapiens) (P06213 28-758 limits assumed): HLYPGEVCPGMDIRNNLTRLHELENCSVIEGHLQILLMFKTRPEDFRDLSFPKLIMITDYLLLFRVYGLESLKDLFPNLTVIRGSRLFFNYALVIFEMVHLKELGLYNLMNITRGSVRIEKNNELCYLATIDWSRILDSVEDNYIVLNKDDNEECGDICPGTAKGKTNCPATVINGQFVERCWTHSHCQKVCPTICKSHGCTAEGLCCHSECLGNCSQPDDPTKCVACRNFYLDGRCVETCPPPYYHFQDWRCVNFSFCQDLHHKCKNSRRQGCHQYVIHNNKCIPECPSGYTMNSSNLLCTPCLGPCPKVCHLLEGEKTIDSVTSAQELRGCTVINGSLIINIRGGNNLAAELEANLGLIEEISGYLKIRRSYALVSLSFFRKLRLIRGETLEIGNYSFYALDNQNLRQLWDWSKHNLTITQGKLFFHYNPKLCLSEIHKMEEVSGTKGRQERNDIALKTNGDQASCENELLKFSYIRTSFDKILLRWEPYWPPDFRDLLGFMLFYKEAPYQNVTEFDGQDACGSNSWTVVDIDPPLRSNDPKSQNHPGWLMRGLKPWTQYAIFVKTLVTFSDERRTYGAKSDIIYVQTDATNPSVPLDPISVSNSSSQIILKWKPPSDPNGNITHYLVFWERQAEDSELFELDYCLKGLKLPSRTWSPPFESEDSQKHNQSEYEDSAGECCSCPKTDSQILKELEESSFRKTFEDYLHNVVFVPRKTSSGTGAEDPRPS
Chain of Insulin receptor (Homo sapiens) (P06213 763-1382 limits assumed): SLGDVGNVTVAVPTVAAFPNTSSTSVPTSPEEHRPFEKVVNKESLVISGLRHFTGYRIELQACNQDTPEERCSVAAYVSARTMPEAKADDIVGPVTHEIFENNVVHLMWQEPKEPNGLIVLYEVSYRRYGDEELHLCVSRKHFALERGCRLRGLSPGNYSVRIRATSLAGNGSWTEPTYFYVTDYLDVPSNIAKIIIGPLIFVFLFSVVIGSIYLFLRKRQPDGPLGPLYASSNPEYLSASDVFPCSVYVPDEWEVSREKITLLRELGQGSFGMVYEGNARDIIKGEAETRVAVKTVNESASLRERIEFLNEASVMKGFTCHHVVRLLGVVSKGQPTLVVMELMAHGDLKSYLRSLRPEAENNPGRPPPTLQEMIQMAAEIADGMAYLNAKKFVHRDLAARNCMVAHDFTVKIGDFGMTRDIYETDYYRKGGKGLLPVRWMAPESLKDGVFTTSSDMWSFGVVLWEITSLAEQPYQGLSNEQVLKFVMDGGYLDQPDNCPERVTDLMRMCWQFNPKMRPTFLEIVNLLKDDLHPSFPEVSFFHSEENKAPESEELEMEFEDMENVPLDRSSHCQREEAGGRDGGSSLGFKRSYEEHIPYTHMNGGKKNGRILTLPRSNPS
Chain of TGF-beta receptor type-1 (Homo sapiens) (P36897 whole entry, the tested form may be a part): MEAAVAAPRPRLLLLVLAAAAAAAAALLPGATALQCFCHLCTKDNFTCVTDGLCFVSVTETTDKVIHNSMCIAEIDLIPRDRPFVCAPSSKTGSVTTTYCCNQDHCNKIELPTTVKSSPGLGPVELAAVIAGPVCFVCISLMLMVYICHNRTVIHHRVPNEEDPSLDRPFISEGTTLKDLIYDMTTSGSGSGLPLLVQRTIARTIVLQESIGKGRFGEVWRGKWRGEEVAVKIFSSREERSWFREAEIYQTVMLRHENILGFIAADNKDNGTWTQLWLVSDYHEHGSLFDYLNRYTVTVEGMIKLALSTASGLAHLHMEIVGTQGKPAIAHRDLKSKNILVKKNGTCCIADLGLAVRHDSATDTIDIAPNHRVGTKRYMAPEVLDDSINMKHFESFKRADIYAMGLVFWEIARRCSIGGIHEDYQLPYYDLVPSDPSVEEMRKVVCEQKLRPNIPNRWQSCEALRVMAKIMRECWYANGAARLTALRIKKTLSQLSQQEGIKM
Chain of Fibroblast growth factor receptor 4 (Homo sapiens) (P22455 22-802 limits assumed): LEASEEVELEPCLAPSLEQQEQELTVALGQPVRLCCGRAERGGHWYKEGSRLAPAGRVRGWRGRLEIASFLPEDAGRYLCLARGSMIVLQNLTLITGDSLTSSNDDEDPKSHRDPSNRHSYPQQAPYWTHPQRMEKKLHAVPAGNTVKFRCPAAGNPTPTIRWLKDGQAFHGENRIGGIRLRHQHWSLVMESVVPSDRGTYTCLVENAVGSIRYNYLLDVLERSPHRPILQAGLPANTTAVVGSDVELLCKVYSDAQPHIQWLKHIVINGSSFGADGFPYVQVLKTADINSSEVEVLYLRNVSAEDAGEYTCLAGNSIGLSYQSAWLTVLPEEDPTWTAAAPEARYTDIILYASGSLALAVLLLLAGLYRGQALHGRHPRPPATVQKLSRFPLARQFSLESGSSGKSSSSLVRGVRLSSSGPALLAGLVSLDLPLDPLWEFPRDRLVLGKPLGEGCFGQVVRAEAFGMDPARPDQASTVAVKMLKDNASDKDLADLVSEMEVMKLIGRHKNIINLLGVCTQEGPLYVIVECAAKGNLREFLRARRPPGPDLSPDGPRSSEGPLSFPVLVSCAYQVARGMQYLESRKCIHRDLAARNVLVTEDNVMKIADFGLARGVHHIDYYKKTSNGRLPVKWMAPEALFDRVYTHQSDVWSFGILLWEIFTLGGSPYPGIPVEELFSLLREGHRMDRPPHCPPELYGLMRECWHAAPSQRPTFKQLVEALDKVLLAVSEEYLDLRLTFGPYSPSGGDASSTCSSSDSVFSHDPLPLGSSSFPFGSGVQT
Chain of RAC-alpha serine/threonine-protein kinase (Homo sapiens) (P31749 whole entry): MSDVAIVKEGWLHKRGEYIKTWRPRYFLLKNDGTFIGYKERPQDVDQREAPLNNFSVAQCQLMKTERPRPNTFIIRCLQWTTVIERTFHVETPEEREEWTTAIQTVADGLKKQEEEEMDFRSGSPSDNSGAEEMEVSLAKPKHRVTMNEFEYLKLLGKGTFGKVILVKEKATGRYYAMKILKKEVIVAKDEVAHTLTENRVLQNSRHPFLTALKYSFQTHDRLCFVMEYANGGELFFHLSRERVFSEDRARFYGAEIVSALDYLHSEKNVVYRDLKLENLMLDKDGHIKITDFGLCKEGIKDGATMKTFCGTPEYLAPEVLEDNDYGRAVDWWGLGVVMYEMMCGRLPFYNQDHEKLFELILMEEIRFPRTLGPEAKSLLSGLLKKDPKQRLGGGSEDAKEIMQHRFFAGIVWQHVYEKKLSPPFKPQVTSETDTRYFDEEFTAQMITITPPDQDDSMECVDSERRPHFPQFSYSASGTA

With `COc1ccccc1-n1c(-c2ccccc2C)cn2c3c(=O)[nH]c(=O)n(C)c3nc12`, the Activity in assay [1] amounted to 91%; in assay [2], 94%; in assay [3], 93%; in [4], 87%; in assay [5] it was 99%; in [6], 93%. Besides, the Activity turned out to be 114% in assay [7]; 93% in assay [8]; 106% in assay [9]; 103% in [10]; 109% in assay [11].
As for `COc1ccccc1-n1c(-c2cc(O)ccc2C)cn2c3c(=O)[nH]c(=O)n(C)c3nc12`, the Activity is 3.6% in [12]; 2.4% in [13]; 96% in assay [14]; 100% in assay [15]; 15% in assay [16]; 89% in [17]. The Activity is 0.75% in [18]; 100% in [19]; 93% in assay [20]; 93% in assay [21]; 81% in [22]; 111% in assay [23]. Moreover, the Activity in assay [24] was determined as 98%; in assay [25] it was 95%; in assay [26], 90%. In addition, the half-maximal inhibitory concentration (IC50) – broadly, the concentration needed to halve the response being measured – on Ephrin type-A receptor 4 was determined as 3.3 nM.
